Only some compounds are listed: those with a hit (about 11% of all), similar ones and a draw of the others.
RORa activator: RORA (human) activation; P35398; CHO-K1 Gal4-RORA LBD luciferase reporter, luminescence; percent increase over mock-subtracted basal signal; activation, % at 10 µM; 65,000 tested, 1.5% active; AID 560;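 active = activation above the mean of all tested compounds plus 3 SD, cut at about 49% in these data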;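 note: 0% = DMSO-treated RORA cells and 100% = added signal equal to DMSO minus mock-transfected cells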
mHtt clearance: compounds clearing mutant huntingtin protein | HeLa Exon1htt(103Q)mCFP, aggregate imaging; zero = plate's median compound well | inhibition, % at 1.5 µM | 47,000 tested, 0.42% active | AID 853;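 active = inhibition of aggregate fluorescence above about 70%, also judged a hit by eye on the cell image, limit read from the data, passing the limit was not always enough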;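 note: cells exposed to compound for three days before fixation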
M1 antagonist: blocks the rat M1 muscarinic receptor response to acetylcholine; P08482; 64,000 tested, 3.4% active; CHO-M1 cells, Fluo-4 calcium, ACh EC80 antagonist mode; hits give low values; B-score at 10 µM;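 active = calcium fluorescence response, raw or row-and-column corrected B-score, differing from the plate sample mean either way at a set confidence level, mostly lower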
M1 ag: agonists of M1 muscarinic receptor. B-score at 10 µM. 64,000 tested, 3% active. AID 626. CHO-M1 cells, Fluo-4 calcium fluorescence, agonist mode; hits give high values;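 active = fluorescence rise, raw or as B-score row- and column-corrected plate score, outside the 99.7% band of its plate's samples, either direction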
SF1 activator: activators of human nuclear receptor SF-1. Q13285. CHO-K1 Gal4-SF-1 LBD luciferase reporter; % increase over DMSO SF-1-specific signal. activation, % at 10 µM. 65,000 tested, 1.9% active;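 active = activation above the mean activation of all tested compounds plus 3 SD, cut at about 50% in these data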
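Test system: CHO-K1 cells with Gal4–hSF-1 LBD chimera plus Gal4-driven luciferase; Input: 4,000 cells/well; Compound: 10 µM only; Times: 20 h compound treatment, 37 °C; Measured by: steady-glow luciferase luminescence, read after 15 min reagent incubation; Measure: percent activation versus DMSO; Control set: DMSO and mock-transfected background; Replicates: one test per compound.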
D1 mod: D1 dopamine receptor (human) allosteric modulation; P21728; HEK293 D1, CRE-luciferase, dopamine EC30 potentiation; actives deviate in either direction; B-score at 10 µM; 58,000 tested, 5.9% active;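 active = luminescence count or its row- and column-corrected plate score outside the 99.7% band of the plate's sample wells, on either side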
Target sequence (P21728 whole entry, looked up): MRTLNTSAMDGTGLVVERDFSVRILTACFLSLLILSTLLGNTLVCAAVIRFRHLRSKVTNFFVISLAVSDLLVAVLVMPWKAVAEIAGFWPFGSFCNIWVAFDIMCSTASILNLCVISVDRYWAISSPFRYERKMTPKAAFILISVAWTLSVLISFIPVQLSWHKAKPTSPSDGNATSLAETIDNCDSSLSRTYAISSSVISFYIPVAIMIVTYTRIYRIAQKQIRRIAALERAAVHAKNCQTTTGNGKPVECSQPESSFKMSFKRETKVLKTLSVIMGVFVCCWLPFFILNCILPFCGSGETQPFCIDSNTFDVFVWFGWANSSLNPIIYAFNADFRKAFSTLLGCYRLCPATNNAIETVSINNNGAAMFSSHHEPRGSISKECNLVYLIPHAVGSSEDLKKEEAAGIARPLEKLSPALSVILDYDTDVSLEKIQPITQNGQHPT
D1 mod confirm: D1 receptor (human) allosteric modulation, confirmed. shares compounds with D1 mod. HEK293 D1 CRE-luciferase, dopamine EC30 potentiation; hits give high values. luminescence at 10 µM. 2,200 tested, 88% active;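 active = luminescence in either of two replicates above the same-plate mean plus 3 SD of the low-dose dopamine control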
D1 ag no DA: activates D1 CRE-luciferase signal without dopamine present; shares compounds with D1 mod; HEK293 D1 CRE-luciferase, luminescence, no dopamine; hits give high values; luminescence at 10 µM; 1,900 tested, 0.8% active; in the data active = luminescence above about 3900
Isoprot counter: isoproterenol response counter-screen activity for D1 modulators; 2,200 tested, 63% active; calls only at 10 µM; HEK293 D1 CRE-luciferase, isoproterenol EC30 counter-screen; shares compounds with D1 mod; AID 647;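 active = luminescence in either replicate above plate mean of wells with a partly effective reference agonist dose plus 3 SD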;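 note: isoproterenol raises cAMP through native beta-adrenoceptor Gs so signal bypasses D1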
* hit, by the source's call; i = inactive; / = not tested or not shown; + = active, no number.

SMILES	RORa activator	mHtt clearance	M1 antagonist	M1 ag	SF1 activator	D1 mod	D1 mod confirm	D1 ag no DA	Isoprot counter
Cc1c(NS(=O)(=O)CC23CCC(CC2=O)C3(C)C)c(=O)n(-c2ccccc2)n1C (configuration not stated)	-6	-18	1.4	-0.18	10	3.3*	6536	1760	i
COC(C)(C)c1cc(C(C)(C)C)nc(N)n1	-4	3	0.32	-0.12	-14	3.1*	10892*	/	+
CCCn1c(C)cc(C(=O)CSc2nnc3n(CCC)c(=O)c4ccccc4n23)c1C	-17	/	0.39	-0.81	2	-1.5	/	/	/
C=CCn1c(N)c(C(=O)OC(C)(C)C)c2nc3ccccc3nc21	6	/	-0.26	1.2	4	4.7	/	/	/
CC(C)(C)C1CCc2onc(C(=O)N3CCOCC3)c2C1 (configuration not stated)	-2	/	-0.48	1	-6	6*	10148*	1516	+
COC(=O)c1ccc(NC(=O)Cn2nc(-c3ccncc3)nc2SCC(=O)Nc2nccs2)cc1	/	1	/	/	/	/	/	/	/
N/C(=N/O)c1nc(N2CCCCC2)nc(N2CCCCC2)n1	-9	/	-1.3	0.84	10	5.2*	18416*	1644	+
O=C(N/C=N/O)C1=NOC(CNc2ncc(C(F)(F)F)cc2Cl)C1 (configuration not stated)	/	2	/	/	/	/	/	/	/
COCCNC(=O)c1cc(-c2ccc(OC)c(OC)c2)on1	-6	-3	0.27	0.95	14	15*	15388*	1528	+
COC(=O)c1ccc(CNC(=O)CSc2nc3sc(C)c(C)c3c(=O)n2C)o1	2	35	-0.074	-0.48	-11	0.19	/	/	/
CCn1c(SCC(=O)N2CCCC2)nc2c(c1=O)SC(C)C2 (configuration not stated)	7	/	0.072	-0.057	-8	0.55	/	/	/
COc1ccc(S(=O)(=O)N2CCCCCC2)cc1C(=O)OCc1c(C)noc1C	2	-1	-0.54	0.05	15	4.3*	9164*	1508	+
CCCC(=O)c1c(NC(C)C)cc(C)oc1=O	-2	/	0.32	-1.8	-11	5.7*	12004*	1700	+
Cc1ccc(SCc2[nH]nc3c2C(c2ccc(C)o2)C(C#N)=C(N)O3)cc1 (configuration not stated)	5	/	0.33	-0.39	4	-0.22	/	/	/
N#Cc1c(-c2ccco2)cc(-c2cccnc2)nc1N	6	-9	0.026	-0.15	11	8.3*	14352*	1676	+
Cc1ccc(NC(=O)Cn2c(=O)n(Cc3ccco3)c(=N)c3c4c(sc32)COC(C)(C)C4)cc1	7	7	-0.93	-0.021	6	/	/	/	/
CCOc1ccccc1NC(=O)CSc1ncnc2c1oc1ccccc12	-2	23	-0.62	-1.3	11	3.6*	6488*	1512	+
O=c1[nH]c2c(s1)C(c1ccccc1)C1C3CCC(C3)C1S2 (configuration not stated)	18	/	-0.085	0.28	-7	17*	21364*	/	+
COC(=O)c1ccsc1NC(=O)C1=COCCO1	4	/	0.079	-0.21	-3	9.1*	17084*	1496	+
COc1cccc(Oc2cnc(N)nc2-c2ccc(OC)cc2O)c1	45	-116	0.097	-0.042	42	15*	22464*	1596	+
O=c1ccc(/C=C/c2ccccc2)nn1Cc1ccccc1Cl	/	4	/	/	/	/	/	/	/
c1cc(-c2nc3ccccc3o2)nc(-c2nc3ccccc3o2)c1	-13	/	0.33	-0.38	-6	-0.78	/	/	/
COc1ccc(CN(C2CCCC2)S(=O)(=O)c2ccc(-n3cnnn3)cc2)cc1OC	-10	36	-0.3	-2.6	-6	5.5*	10040*	1604	i
CCOc1cc(-c2cc(-c3ccc(N)cc3)nc(N)c2C#N)ccc1O	32	/	-0.16	0.0068	54*	8.6*	19856*	1656	+
COc1ccc(N2Cc3cccc(C(=O)NC(C)CCc4ccco4)c3C2=O)cc1 (configuration not stated)	-24	-89	0.6	-0.37	-7	3.4*	11280*	1872	+
SMILES	RORa activator	mHtt clearance	M1 antagonist	M1 ag	SF1 activator	D1 mod	D1 mod confirm	D1 ag no DA	Isoprot counter
O=C(Oc1ccc(Cl)cc1)N1CCCCC1	30	-31	-0.6	0.57	19	0.082	/	/	/
CC(=O)N1CCc2cc(S(=O)(=O)NC3CCCc4ccccc43)ccc21 (configuration not stated)	-24	-31	0.0046	0.88	-28	/	/	/	/
COc1cc2c(cc1OC)CN(C(=O)c1cccs1)CC2	-10	-12	-0.91	-0.0023	3	5.1*	8784*	1504	+
Cc1ccc(-n2nnc3c(SCC(=O)N4CCN(c5ccccc5)CC4)ncnc32)cc1	3	-16	-0.37	-0.0017	-3	/	/	/	/
COCCCNC(=O)c1ccc(Cn2c(=O)[nH]c3ccccc3c2=O)cc1	-9	/	0.66	-0.041	8	0.67	/	/	/
COc1ccc(CNC(=O)Nc2ccc(C)cc2)cc1	20	26	1.1	0.31	32	-0.67	/	/	/
O=C(c1cccc(F)c1F)N1CCCC1	/	5	/	/	/	/	/	/	/
CC(C)Sc1nc2c(c(=O)[nH]c(=O)n2C)n1CCc1ccccc1	-7	/	0.029	0.36	0	26*	24288*	1728	+
CC(C)(C)NC(=O)CN(C(=O)CS(=O)CC(=O)Nc1ccc(F)cc1)c1ccc(Cl)cc1 (configuration not stated)	27	/	0.067	-0.5	3	-0.088	/	/	/
COC(=O)Cn1c(CN2CCN(c3ccc(F)cc3)CC2)nc2c1c(=O)n(C)c(=O)n2C	-13	/	-0.39	-0.98	-11	-3.2	/	/	/
c1ccc(-n2c(SCc3ccncc3)nnc2-c2ccco2)cc1	8	-47	0.66	0.27	8	10*	14488*	/	+
COc1ccc(N2C(=O)C3CCCN3C2c2ccccc2)cc1Cl (configuration not stated)	-3	/	0.42	0.82	6	2.8*	5744*	1680	i
CCOc1cc2c(C#N)c(N3CCOCC3)nc(N)c2c(N)n1	-20	/	-0.86	0.22	7	12*	11932*	1728	+
Cc1ccc(C(=O)CSc2nnc(-c3ccco3)n2Cc2ccccc2)cc1	9	-123	-1.2	-0.011	23	-0.75	/	/	/
CN(C)CCCNCCCNC(=O)/C(=N\O)c1ccccn1	-5	50	/	/	-9	/	/	/	/
CSc1nnc2n(-c3ccccc3)c(=O)c3c4c(sc3n12)CCC4	-2	/	-0.038	-0.5	-1	17*	18696*	1684	+

High-throughput results deposited in PubChem by several laboratories.
